Screening data deposited in PubChem BioAssay by several laboratories.
ABCB1 inh: human ABCB1 inhibition, ABCG2 as counter-screen | P08183 | CCRF-Adr cells, JC-1 efflux, flow cytometry | inhibition, % at 6.6 µM | hit rate 0.067% among 190,000; in the data active means inhibition above about 40%;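 further: higher value means more JC-1 retained so stronger ABCB1 efflux block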
HMGR II inh: E. faecalis class II HMG-CoA reductase inhibition. purified E. faecalis HMGR, NADPH absorbance 340 nm kinetic. inhibition, % at 10 µM. hit rate 0.41% among 190,000. AID 1066;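 active means inhibition above a set limit, the median over all tested compounds plus 3 SD, cut at about 9.5% in these data; inconclusive means no clear call, values can overlap the other calls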;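 further: enzyme runs in reverse so mevalonate oxidation gives rising NADPH absorbance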
ABCG2 inh: inhibitors of human ABCG2 transporter, ABCB1 counter-screen | IgMXP3 cells, JC-1 efflux, flow cytometry | AID 1325 | inhibition, % at 6.6 µM | Q9UNQ0 | hit rate 0.1% among 190,000;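 active means inhibition above 80%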
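Test system: IgMXP3 (ABCG2) plus far-red-tagged CCRF-Adr (ABCB1) cells / Amount: 3 million cells/mL in well / Reagent: JC-1 transporter substrate / Timing: 10 min compound exposure, 25 °C / Signal: flow cytometry, 530 nm JC-1 signal / Read-out: percent efflux inhibition, scaled nicardipine 100% to DMSO 0% / Benchmarks: nicardipine as high control, DMSO as low control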
HSV replic up: HSV replication enhancement | hit rate 0.005% among 220,000 | maximum fold increase | HSV replication augmentation in cells, fold increase; in the data active means maximum fold increase above about 1.5; inconclusive means no clear call, values can overlap the other calls; tested in PC3 cells
A number is an active result; 0 = inactive; ? = inconclusive; - = no result given; + = active, no number. An excerpt weighted towards active compounds, which were near 0.49% of everything screened.

SMILES	ABCB1 inh	HMGR II inh	ABCG2 inh	HSV replic up
CCN(CC)CCNC(=O)C(=O)NCC1OCCN1C(=O)c1ccc2c(c1)OCO2 (centres undefined)	0	19	0	0
CCCCC(=O)C1=C(N2CCCC2)CC(C)(C)CC1=O	0	12	0	0
COC(=O)c1ccc(C(NC(=O)OCc2ccccc2)/C(C)=C/[C@@H](C)C(=O)NCc2ccc(-c3ccccc3)cc2)cc1 (some centres undefined)	0	14	0	0
CC(=O)c1sc(Nc2nc3cc4c(cc3s2)OCO4)nc1C	0	0	0	0
Cc1cccc(OCC(=O)NNC(=O)CCc2ccccc2)c1	0	53	0	0
COC(=O)N1CCCc2cc(C)ccc21	0	11	0	0
CCOc1ccc(OCC)c(NC(=O)CN(C)S(=O)(=O)c2ccc3nc(C)sc3c2)c1	0	0	0	0
CCN1CCN(c2nc(-c3ccccn3)nc3ccccc23)CC1	0	0	0	0
COc1cccc(NC(=O)c2ccc3snnc3c2)c1	0	17	0	0
COC(=O)C1=C(C)Nc2c(c(=O)n(C)c(=O)n2C)C1c1cccnc1 (centres undefined)	0	13	0	0
O=C(/C=C/c1ccc(N2CCC(c3ccccc3)=N2)cc1)c1ccccc1	75	0	81	?
COc1cc(OC)cc(C(=O)N[C@H](C(=O)Nc2nc(-c3ccc(OC)c(OC)c3)cs2)C(C)C)c1	-	-	-	0
O=C1C2C(C(=O)N1CCN1CCN(Cc3ccc([N+](=O)[O-])cc3)CC1)[C@H]1C=C[C@@H]2C1 (some centres undefined)	-	-	-	0
CCOC(=O)N1CCN(C(=O)CSc2ccc(-c3cccnc3)nn2)CC1	0	10	0	0
Cn1c(=S)ccc2ccccc21	0	0	0	0
COc1ccc(CNC(=O)C2CCCN2S(=O)(=O)c2ccc(Cl)cc2)cc1 (centres undefined)	0	18	0	0
COc1ccc(N=Cc2nc(-c3ccco3)oc2O)cc1	0	11	0	0
Cc1cccc(S(=O)(=O)Nc2cccc3c2C(=O)c2ccccc2-3)c1	0	0	0	4.1
NC(=S)NNC(=O)c1ccccc1	0	0	0	0
COc1ccc(-n2c3c(cc(C(=O)N4CCCCC4)c2=O)C(=O)CC(C)(C)C3)cc1	0	0	0	0
OC1CCN(c2cc(-c3ccccc3)nc3cc(-c4ccc(F)cc4)nn23)CC1	0	0	0	0
CCc1ccc(C(=O)COC(=O)c2ccc(Cl)nc2)cc1	0	0	0	0
CC1CN(Cc2cnc(Cl)s2)CC(C)O1 (centres undefined)	0	23	0	0
CN1/C(=C\C=C2/SC(=S)N(CC(=O)O)C2=O)C(C)(C)c2ccccc21	0	0	0	?
COc1n[nH]c(C(=O)NCc2ccccc2)c1[N+](=O)[O-]	0	12	0	0
SMILES	ABCB1 inh	HMGR II inh	ABCG2 inh	HSV replic up
CC(C)NC(=O)c1sc2nc(-c3cccs3)cc(-c3cccs3)c2c1N	0	0	0	0
COc1ccc(-c2csc(C)n2)cc1OC	0	0	0	0
COc1ccc2c(c1)c(=O)c(C(=O)c1ccccc1)cn2Cc1ccc(C)cc1	0	14	0	0
Cn1c(=O)n(CC(=O)Nc2ccccc2)c2ccccc21	0	0	0	0
CCOC(=O)C(CC)n1cnc2c(nnn2-c2ccc(C)cc2)c1=O (centres undefined)	0	0	0	0
Cc1[nH][nH]c(=O)c1C(c1c(C)[nH][nH]c1=O)c1cn(Cc2ccc(Cl)c(Cl)c2)c2ccccc12	0	39	0	0
O=C(O)CCCN1C(=O)c2ccc(Oc3cccc([N+](=O)[O-])c3)cc2C1=O	0	0	0	0
O=C1NCCc2c1[nH]c1ccc([N+](=O)[O-])cc21	0	0	0	0
CC1(C)CC(=O)c2cc(C(=O)N3CCN(CCO)CC3)c(=O)n(-c3ccc(Cl)cc3)c2C1	0	11	0	0
c1csc(-c2nnc(N3CCOCC3)c3ccccc23)c1	0	11	0	0
CCNc1nc(NC(C)C)nc(NC(C)(C)C)n1	0	13	0	0
O=C(O)c1cc(-c2ccccc2)n(-c2ccccc2C(=O)O)n1	0	9.6	0	0
O=c1c(Cl)c(N2CCC3(CC2)OCCO3)cnn1C12CC3CC(CC(C3)C1)C2	-	-	-	0
COc1ccc(-c2csc(C)n2)cc1	0	9.8	0	0
CC1(C)CC(=O)c2cnc3c(C#N)cnn3c2C1	0	0	0	0
O=C(NCCO)c1ccc(CSc2nc3ccccc3[nH]2)cc1	0	0	0	0
COc1ccc(NS(=O)(=O)c2ccc(C(=O)N3CCN(Cc4ccccc4)CC3)cc2)cc1	0	0	0	0
CS(=O)(=O)N1CCc2cc(S(=O)(=O)N3CCCCC3)ccc21	0	16	0	0
